Compound activity from PubChem BioAssay.
HNF4A DNA FP: change in binding of human HNF4A to DNA, primary screen, biochemical, fluorescence polarization, FITC-DNA; Hepatocyte nuclear factor 4-alpha (Homo sapiens), P41235; hit rate 0.3% among 360,000; activity change, % at 10 µM; 1 h; in the data active = activity change above about 30%, passing the limit was not always enough
Rpn11 block: Rpn11 (PSMD14) deubiquitinase inhibitors, primary screen, biochemical, fluorescence polarization, uHTS; 26S proteasome non-ATPase regulatory subunit 14 (Homo sapiens), O00487; human 26S proteasome, Ub4-pepOG fluorescence polarization; 20S core pre-blocked with epoxomicin; inhibition, % at 20 µM; hit rate 0.59% among 360,000; AID 588493, 2011;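 active = inhibition at 20 µM, scaled to each plate's controls, above about 33%, limit read from the data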
Rin1 Abl inh: inhibitors of Rin1-Abl protein binding, primary screen, biochemical, TR-FRET; Tyrosine-protein kinase ABL1 (Homo sapiens) + Ras and Rab interactor 1 (Homo sapiens), …; inhibition, % at 7.35 µM; hit rate 0.4% among 360,000; in the data active = inhibition above about 5%, passing the limit was not always enough
TPT1 inh: Candida albicans TPT1 enzyme inhibitors, primary screen, biochemical, fluorescence polarization; tRNA 2'-phosphotransferase TPT1 (Candida albicans SC5314); recombinant caTPT1, FP RNA substrate dephosphorylation; inhibition, % at 5 µM; hit rate 0.81% among 300,000; AID 1962, 2009;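 active = inhibition above the mean of all tested compounds plus 3 SD, set per screening campaign, cut at about 24% in these data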;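 note: plate controls were DMSO alone for no effect and ferristatin control at 100 nM for full effect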
Neddyl block: inhibitors of cullin neddylation, primary screen, biochemical, TR-FRET, uHTS, NAE and Ubc12 | NEDD8-conjugating enzyme Ubc12 (Homo sapiens) + NEDD8-activating enzyme E1 regulatory … | inhibition, % at 25 µM | hit rate 0.58% among 360,000; in the data active = inhibition above about 36%
Target sequence (P61081 whole entry, looked up): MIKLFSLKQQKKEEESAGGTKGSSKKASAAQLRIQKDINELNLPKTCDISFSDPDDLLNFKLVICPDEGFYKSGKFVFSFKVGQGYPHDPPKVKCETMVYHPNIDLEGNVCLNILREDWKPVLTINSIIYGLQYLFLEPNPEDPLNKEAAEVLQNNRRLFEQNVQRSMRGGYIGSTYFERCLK
Target sequence (Q13564 whole entry, looked up): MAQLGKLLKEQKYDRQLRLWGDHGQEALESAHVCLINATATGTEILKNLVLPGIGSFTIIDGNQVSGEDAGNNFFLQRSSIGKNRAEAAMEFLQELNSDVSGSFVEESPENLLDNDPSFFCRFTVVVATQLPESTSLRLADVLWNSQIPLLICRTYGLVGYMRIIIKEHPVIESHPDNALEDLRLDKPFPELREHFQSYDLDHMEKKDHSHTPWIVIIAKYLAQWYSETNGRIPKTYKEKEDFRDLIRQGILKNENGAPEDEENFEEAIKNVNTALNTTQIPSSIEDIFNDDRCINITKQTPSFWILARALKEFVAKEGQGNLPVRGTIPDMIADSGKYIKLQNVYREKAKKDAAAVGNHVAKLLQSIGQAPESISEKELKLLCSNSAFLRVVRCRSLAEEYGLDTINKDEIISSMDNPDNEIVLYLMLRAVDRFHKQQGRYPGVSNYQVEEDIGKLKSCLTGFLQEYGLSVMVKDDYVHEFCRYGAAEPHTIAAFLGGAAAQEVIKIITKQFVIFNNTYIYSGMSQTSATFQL
CSN deneddyl inh: inhibitors of CSN-mediated cullin deneddylation, primary screen, biochemical, fluorescence polarization, uHTS; COP9 signalosome complex subunit 5 (Homo sapiens), Q92905; Purified CSN, SCF-Nedd8-OG deneddylation; inhibition, % at 12.5 µM; hit rate 0.38% among 360,000;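 active = pattern-corrected inhibition above about 35%, with an unprinted fluorescence ratio check between 0.5 and 1.5, limit read from the data, passing the limit was not always enough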;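 note: 0% = enzyme with substrate and 100% = substrate without enzyme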
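Detection – fluorescence polarization · System – HEK293T-derived human Csn5 enzyme · Controls – substrate-only high control, full reaction low control · Timing – 90 min, room temperature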
Rpn11 confirm: Rpn11 (PSMD14) deubiquitinase inhibitors, confirmation, biochemical, fluorescence polarization, single concentration; purified human 26S proteasome, Ub4-pepOG fluorescence polarization; proteasome pretreated with epoxomicin; shares compounds with Rpn11 block; hit rate 29% among 1,900; inhibition, % at 20 µM
MMP-2 inh: MMP-2 enzyme inhibition, confirmation, counter-screen for RPN11 inhibitor project, biochemical, fluorescence, single concentration. shares compounds with Rpn11 block. recombinant MMP-2, FRET peptide cleavage fluorescence. inhibition, % at 20 µM. hit rate 4% among 1,900. AID 602330, 2012;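 note: human MMP-2 activated beforehand with APMA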
Thrombin FP: bovine thrombin protease inhibition, confirmation, counter-screen for Rpn11 inhibitor project, biochemical, fluorescence polarization, single concentration. bovine thrombin cleavage of Ub4-pepOG. inhibition, % at 20 µM. hit rate 13% among 1,900. shares compounds with Rpn11 block;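 active = mean inhibition at least 40% at 20 µM, or signal 3 deviations below plate average, so some actives read negative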;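 note: plate controls were thrombin with DMSO for no effect and buffer wells lacking thrombin for full effect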
* hit, by the source's call; i = inactive; . = no result given. Rows were chosen to be rich in hits. Some 2.4% of all compounds tested hit in one or more screens of this group. Cut-off read from the data, not from the text of the source, unless noted: active = inhibition above about 40%; inactive = the rest.

SMILES	HNF4A DNA FP	Rpn11 block	Rin1 Abl inh	TPT1 inh	Neddyl block	CSN deneddyl inh	Rpn11 confirm	MMP-2 inh	Thrombin FP
O=C(Cn1c(C(F)(F)F)nc2ccccc21)N1CCCC1	-2.9	74.8*	-4.1	-2.3	-1.8	2.6	-20.1	-34.6	-17.4
Cc1cccn2c(=O)c3cc(C(N)=S)c(=N)n(CCCN4CCOCC4)c3nc12	8.9	51.2*	-9.2	-3.7	.	37.5*	4.4	49.2*	-2.8
O=[N+]([O-])c1ccc(O)c(/C=N/n2cnc3ccccc32)c1	2.9	0.8	-2.6	-2.4	-18.3	-0.8	.	.	.
CC(=O)N(/N=C1\Sc2ccccc2C1=O)c1ccccc1C	25.0	38.6*	-1.7	3.1	-29.3	27.5	4.8	-44.2	9.0
OC(c1ccccc1)C(NCc1ccccc1)c1ccccc1 (configuration not stated)	-1.6	-10.6	-10.1	.	1.1	1.3	.	.	.
CC(C)N(Cc1ccccc1)S(=O)(=O)c1ccc(-n2cccn2)cc1	-3.2	2.0	-3.7	.	-6.5	-5.0	.	.	.
Cc1sc(NC(=O)c2cccs2)c(C(=O)OC(C)C)c1C	-5.0	50.5*	3.3	0.1	.	-8.1	-1.6	-34.6	-3.6
Cc1ccc(C)c(N(C(=O)c2snc(C(N)=O)c2N)C(C(=O)NCC2CCCO2)c2cccs2)c1 (configuration not stated)	0.8	3.4	0.3	-3.1	.	-8.8	.	.	.
Cc1cc(O)c(C(C)C)cc1N=Cc1ccccc1O	21.2	45.2*	0.1	-0.8	-16.3	8.5	25.1	-20.4	24.0
COCCCn1c(SCc2nc3ccccc3c(=O)[nH]2)nc2ccccc2c1=O	1.1	104.9*	4.0	0.3	-20.2	1.3	-13.4	-22.8	7.8
NS(=O)(=O)c1ccc(NC(=O)c2cccc(N3C(=O)c4ccccc4C3=O)c2)cc1	49.4	79.0*	-1.6	-2.4	-25.7	32.6	81.8*	i	-11.8
COc1cc(C=C2C(=O)C=CC2=O)ccc1O	-9.9	.	.	.	5.6	30.2	.	.	.
CC(NCc1ccccc1Cl)C(=O)Nc1ccc(C#N)cc1 (configuration not stated)	3.6	-3.4	2.3	-0.8	-3.3	-6.7	.	.	.
O=C(Nc1ccccc1-c1nnc(SCc2ccc(Cl)cc2)o1)c1ccccc1	8.1	66.4*	-0.6	-0.9	7.8	5.7	-9.9	12.8	-6.1
COC(=O)c1ccc(Nc2nc(-c3ccncc3)nc3ccccc23)cc1	3.6	112.5*	4.2	-2.6	.	3.0	33.4	-29.7	5.4
Cc1cc(C)nc(NC(C)(C)C(=O)O)n1	46.7*	71.3*	2.3	-2.1	7.5	-1.4	-8.9	2.6	-4.9
O=C1c2ccc(Oc3ccc4c(c3)C(=O)N(CCCCO)C4=O)cc2C(=O)N1CCCCO	1.3	-2.8	-1.9	-1.1	-28.4	-1.7	.	.	.
Cc1ccccc1OCC(=O)N1N=C(C(F)(F)F)CC1(O)C(C)(C)C (configuration not stated)	5.3	151.9*	2.9	-1.2	14.3	3.5	-0.8	-11.9	-6.5
O=C(OCC(=O)N1CCOCC1)c1ccc(Cl)cc1[N+](=O)[O-]	1.1	-2.3	-0.2	1.1	-35.6	3.6	.	.	.
